Structures are written as SMILES. Activity calls are given as the source filed them. The rule behind the calls is not given here.

The subject of one experiment is MCF7. Briefly: Cell cycle arrest in human MCF7 cells assessed as accumulation at G0/G1 phase at 0.25 to 0.5 uM after 24 hrs by propidium iodide-staining based flow cytometric analysis. Format: functional. In short, it runs like this: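 Cells were seeded at 5 × 10^5 cells/mL. At 24 h after plating they were treated with increasing concentrations for 24 h, washed in PBS, and fixed in ice-cold 70% ethanol for at least 24 h. They were stained with propidium iodide plus RNase A for 30 min at 37 °C and analysed by flow cytometry for phase distribution.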
On the technique in general: A flow cytometer gives signals particle by particle.

The next experiment concerns T47D. Briefly: Induction of autophagy in human T47D cells assessed as increase in LC3-2 puncta level at 0.25 to 0.5 uM after 48 hrs by immunofluorescence staining based microscopic analysis. Format: functional, cell-based. The method, boiled down:
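Cells seeded on glass coverslips in complete 1640 or DMEM and incubated with inhibitors at different concentrations for 48 h. Fixed in 4% paraformaldehyde, permeabilized with 0.15% Triton X-100, blocked in 4% BSA/PBS for 1 h at room temperature. Anti-LC3B (1:200) overnight, then FITC-conjugated secondary, DAPI nuclear stain. LC3B-II puncta viewed by fluorescence microscopy.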

`N#CCN1CCC(n2c(=O)cnc3cnc4ccc(-c5ccc(N)nc5)cc4c32)CC1`: the result in the experiment on MCF7 and in the experiment on T47D was Active.

The values above are taken from ChEMBL document CHEMBL4020823, “Highly Selective, Potent, and Oral mTOR Inhibitor for Treatment of Cancer as Autophagy Inducer” (J Med Chem, 2018).
